Screening results: PubChem, Johns Hopkins Ion Channel Center
Only some compounds are listed: those with a hit (about 2.3% of all), similar ones and a draw of the others.
TRPC4 potent: allosterically enhances the mouse TRPC4 cation channel. hit rate 0.42% among 310,000. B-score at 10 µM. HEK293 TRPC4beta/mu-opioid, DAMGO EC20, Fluo-4 Ca2+ flux; hits give high values;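 active = B-score of calcium response area above 5 SD of library B-scores, with initial fluorescence ratio within 5 SD of library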;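 note: B-score of integrated fluorescence ratio over time as area under calcium response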
Target sequence (Q9QUQ5 whole entry, looked up): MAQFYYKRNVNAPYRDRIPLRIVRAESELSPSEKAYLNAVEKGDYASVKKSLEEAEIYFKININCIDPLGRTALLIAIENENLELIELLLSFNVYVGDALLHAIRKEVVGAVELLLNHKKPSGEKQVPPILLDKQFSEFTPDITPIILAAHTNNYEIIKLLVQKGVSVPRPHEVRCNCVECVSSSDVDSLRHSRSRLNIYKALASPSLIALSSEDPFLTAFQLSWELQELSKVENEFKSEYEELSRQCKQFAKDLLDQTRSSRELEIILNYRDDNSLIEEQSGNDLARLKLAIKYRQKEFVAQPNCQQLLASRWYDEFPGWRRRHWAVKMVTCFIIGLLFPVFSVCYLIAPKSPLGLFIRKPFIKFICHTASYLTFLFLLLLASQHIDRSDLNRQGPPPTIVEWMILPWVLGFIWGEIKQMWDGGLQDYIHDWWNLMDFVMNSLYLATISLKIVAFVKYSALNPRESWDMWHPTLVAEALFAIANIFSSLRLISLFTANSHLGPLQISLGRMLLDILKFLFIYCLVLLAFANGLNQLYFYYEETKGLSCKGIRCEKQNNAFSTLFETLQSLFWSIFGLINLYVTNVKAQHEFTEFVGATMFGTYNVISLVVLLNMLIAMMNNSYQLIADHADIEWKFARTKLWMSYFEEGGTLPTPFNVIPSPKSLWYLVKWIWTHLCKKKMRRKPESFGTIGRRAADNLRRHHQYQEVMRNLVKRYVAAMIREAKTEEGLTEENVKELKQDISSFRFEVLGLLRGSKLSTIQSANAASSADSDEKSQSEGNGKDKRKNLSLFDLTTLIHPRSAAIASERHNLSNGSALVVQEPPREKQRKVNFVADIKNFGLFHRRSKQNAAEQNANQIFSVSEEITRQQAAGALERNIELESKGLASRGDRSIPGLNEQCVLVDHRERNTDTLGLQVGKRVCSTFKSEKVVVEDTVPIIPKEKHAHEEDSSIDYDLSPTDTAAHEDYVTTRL
TRPC6 inh: mouse TRPC6 channel inhibition. Q61143. HEK293-TRPC6, membrane potential dye, ACh-evoked depolarization; hits give low values. B-score at 10 µM. hit rate 1.1% among 310,000;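 active = B-score under library mean minus 3 SD, initial fluorescence not abnormally high, positive integrated signal ratio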;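 note: B-score derived from integrated fluorescence ratio over the kinetic read; more negative B-score means stronger inhibition of depolarization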
TRPC6 act: activators of mouse TRPC6 channel | Q61143 | HEK293-TRPC6 membrane potential dye fluorescence; hits give high values | B-score at 10 µM | hit rate 0.13% among 310,000 | AID 2550;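 active = B-score of the integrated fluorescence ratio above library mean plus 3 SD, and starting fluorescence ratio within library mean plus 5 SD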;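 note: higher score means more depolarization so channel activation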
TRPC4 agonist: TRPC4 (mouse) channel activation; Q9QUQ5; HEK293 TRPC4beta/mu-opioid, Fluo4 calcium fluorescence; hits give high values; B-score at 10 µM; hit rate 0.49% among 310,000;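 active = B-score above 5 SD of library B-scores, and initial fluorescence ratio not above library mean plus 5 SD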;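 note: positive B-score marks a calcium rise read as TRPC4 activation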
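Assay system: HEK293 stable line with TRPC4beta plus mu-opioid receptor; schedule: 45 min room-temperature Fluo4 loading, 110 s read; technique: kinetic Fluo4 calcium fluorescence; evaluation: integrated baseline-normalised fluorescence ratio, converted to per-well B score; controls: buffer (low) and maximal DAMGO (high)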
TRPC4 block: inhibitors of mouse TRPC4 channel; B-score at 10 µM; hit rate 0.39% among 300,000; HEK293 TRPC4beta/mu-opioid, DAMGO-evoked Fluo4 calcium flux; hits give low values; Q9QUQ5; AID 2247;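 active = B-score over 3 SD under the library average, no early fluorescence shift, positive overall ratio signal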
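Signal: kinetic Fluo4 fluorescence imaging of calcium influx. Material: stable TRPC4beta/mu-opioid receptor HEK293 cells. Probe or stimulus: DAMGO in two steps, submaximal then maximal.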
TRPC4 spec 2: second selectivity test of TRPC6 inhibitors: effect on mouse TRPC4 | AID 2776 | hit rate 42% among 920 | inhibition, % at 10 µM | HEK293 TRPC4/MOR, membrane potential dye fluorescence; channel activated by saturating DAMGO dose | shares compounds with TRPC6 inh;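 active = compounds whose fluorescence signal differed from control wells by over 3 SD, either direction, in both duplicate plates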
TRPC4 spec: selectivity of TRPC6 inhibitors: effect on mouse TRPC4; shares compounds with TRPC6 inh; HEK293 TRPC4/mu-opioid, membrane potential fluorescence; activity change, negative = inhibition, % at 10 µM; hit rate 61% among 920; AID 2777;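 active = rise or fall in signal beyond 3 SD of buffer-only wells in both replicate plates, either sign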;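 note: integrated kinetic ratio of fluorescence range over baseline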
HEK293 MPD ctr 2-1: parental HEK293 nonspecific activity of TRPC6 inhibitors, second screen. shares compounds with TRPC6 inh. parental HEK293 membrane potential dye fluorescence; maximal acetylcholine challenge after compound addition. signal change vs control, % at 10 µM. hit rate 31% among 920. AID 2779;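 active = membrane potential signal moving either way by over 3 SD of the maximum-effect control, in both duplicate plates, meaning non-specific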
HEK293 MPD ctr-1: counter-screen for TRPC6 inhibitors: effect in parental HEK293 cells | hit rate 60% among 920 | AID 2780 | parental HEK293 membrane potential dye fluorescence | membrane potential signal change, % at 10 µM | shares compounds with TRPC6 inh;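 active = membrane potential signal shifting up or down by more than 3 SD of buffer-only wells, on both duplicate plates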
HEK293 MPD ctr-2: counter-screen for TRPC6 modulators: effect in parental HEK293 cells | shares compounds with TRPC6 inh | membrane potential dye fluorescence | membrane potential signal change, % at 10 µM | hit rate 51% among 2,400 | AID 488924;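 active = membrane potential signal moves up or down beyond 5 SD from buffer-only wells, on both duplicate plates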
HEK293 MPD ctr 2-2: second check of TRPC6 modulator effects in parental HEK293 cells | hit rate 14% among 2,400 | membrane potential dye fluorescence; after compound, maximal acetylcholine stimulation | inhibition, % at 10 µM | shares compounds with TRPC6 inh;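 active = membrane potential signal drops by more than 5 SD from the mean control signal, in both duplicate plates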;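 note: plate controls were acetylcholine ECmax control wells for no effect and buffer only wells for full effect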
TRPC4/MOR mod: tests whether TRPC6 modulators also affect mouse TRPC4. hit rate 69% among 2,400. AID 488927. percent change from control (negative = decrease, positive = increase), % at 10 µM. shares compounds with TRPC6 inh. HEK293 TRPC4/mu-opioid, membrane potential fluorescence;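 active = membrane potential signal moved up or down beyond 5 SD of buffer control wells, in both duplicate plates, actives on both sides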;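 note: plate controls were assay buffer wells for no effect and DAMGO maximal-effect wells for full effect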
TRPC4 ctr inh 2: mouse TRPC4 off-target activity of TRPC6 modulators, second screen | inhibition, % at 10 µM | shares compounds with TRPC6 inh | HEK293 TRPC4/mu-opioid, membrane potential dye fluorescence; stimulated with maximal-effect DAMGO | hit rate 55% among 2,400 | AID 488928;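 active = drop in membrane potential signal beyond 5 SD of the control wells in both duplicate plates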;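 note: TRPC4 counter screen for TRPC6 hits run under conditions tuned for TRPC6 not TRPC4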
TRPC6 inh conf: confirmation of mouse TRPC6 inhibitors; shares compounds with TRPC6 inh; HEK293-TRPC6, membrane potential dye, ACh-evoked depolarization; inhibition, % at 10 µM; hit rate 43% among 3,300; AID 488960;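 active = fluorescence ratio falls more than 5 SD below the full-stimulation control mean, in both duplicate runs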;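 note: integrated fluorescence ratio of peak minus minimum over baseline after agonist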
TRPC6 act confirm: mouse TRPC6 activator confirmation. hit rate 11% among 2,800. shares compounds with TRPC6 inh. HEK293-TRPC6 membrane potential dye fluorescence, FDSS. activation, % at 10 µM;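 active = ratio signal rise beyond 5 SD above unstimulated control wells' mean, seen in both duplicate runs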;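 note: plate controls were buffer EC0 wells for no effect and acetylcholine ECmax response for full effect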
* = called active by the depositor; i = inactive; . = not tested or not shown; + = active, no number.

SMILES | TRPC4 potent | TRPC6 inh | TRPC6 act | TRPC4 agonist | TRPC4 block | HEK293 MPD ctr-2 | HEK293 MPD ctr 2-2 | TRPC4/MOR mod | TRPC4 ctr inh 2 | TRPC6 inh conf | TRPC6 act confirm | others
FC(F)(F)c1cnc(COc2cc(Cl)cc(Cl)c2)c(Cl)c1 | i | i | i | i | i | . | . | . | . | . | .
COc1ccc(S(=O)(=O)N2CCCCCC2)cc1NC(=O)Cc1ccccc1 | i | -8.9* | i | i | i | i | i | i | i | i | i
COc1ccc(C(=O)COc2ccc(F)cc2)c(O)c1 | i | i | i | i | i | . | . | . | . | . | .
C/C(=N/Nc1ccnc2cc(Cl)ccc12)c1ccc(O)cc1 | i | i | i | i | i | . | . | . | . | . | .
COc1cccc(NC(=O)c2cc(-c3ccc(OC)cc3OC)nc3ccccc23)c1 | i | -5.1* | i | i | i | + | 73%* | -94%* | 66%* | 54%* | i
CC(C)(CO)NCC(O)COc1ccc2c(c1)CCC2 (stereo not drawn) | i | i | i | i | i | . | . | . | . | . | .
O=c1oc(-c2ccc(Br)cc2)nc2ccccc12 | i | i | i | i | i | . | . | . | . | . | .
O=C(c1ccccc1)N1CCN(C(=O)c2nn3c(C(F)(F)F)cc(-c4ccco4)nc3c2Br)CC1 | i | i | i | i | i | . | . | . | . | . | .
COc1cccc(-c2cccc(NC(=O)C3CCN(Cc4ccc(C)o4)CC3)c2)c1 | i | -5.3* | i | i | i | 128%* | i | 18%* | 44%* | i | .
O=C(NNS(=O)(=O)c1ccc(F)cc1)C1CCN(Cc2cccc(F)c2)CC1 | i | -5* | i | i | i | i | i | i | i | i | i
Cc1cccn2c(=O)c(/C=C(\C#N)C(=O)NC3CCS(=O)(=O)C3)c(N3CCC(C(N)=O)CC3)nc12 (stereo not drawn) | i | i | i | i | i | . | . | . | . | . | .
Cc1cccc2c(=O)cc(C)n(CC(=O)N3CCCCC3)c12 | i | -6.2* | i | i | i | -260%* | i | -46%* | 28%* | i | i
COc1ccc(CN(C(=O)CN2C(=O)COc3ccccc32)C2CCCC2)c(OC)c1 | i | i | 12* | i | i | 319%* | i | i | i | i | i
CCC(C(=O)Nc1ccc2c(c1)OCCO2)n1c(=O)[nH]c2ccccc2c1=O (stereo not drawn) | i | i | i | i | i | . | . | . | . | . | .
O=C(c1cc(Cl)ccc1O)N1CCN(S(=O)(=O)c2cccs2)CC1 | i | i | i | i | i | . | . | . | . | . | .
CCN(C1CCCCC1)S(=O)(=O)c1ccc(S(=O)(=O)N2CCN(CCC#N)CC2)cc1 | i | -5.5* | i | i | i | i | i | 10%* | i | 38%* | i
CCNc1nc(CSc2ccccc2)nc2sc(C)c(C)c12 | i | i | i | i | i | . | . | . | . | . | .
Nc1ccc(O)c2c1C(=O)c1ccccc1C2=O | i | -8.2* | i | i | i | -85%* | i | -40%* | 66%* | 42%* | i
CC1c2ccccc2SC(CCCN(C)C)c2ccccc21 (stereo not drawn) | i | i | i | i | i | . | . | . | . | . | .
O=C(C1CCN(CCCc2ccccc2)CC1)N(CCc1ccccc1)Cc1ccccc1 | i | -5.5* | i | i | i | 110%* | i | i | 86%* | 68%* | .
O=C(NCC1CCCO1)c1cn(-c2ccccc2)nc1-c1ccccc1 (stereo not drawn) | i | i | i | i | i | . | . | . | . | . | .
CC1(C(=O)Nc2nc3ccc(S(C)(=O)=O)cc3s2)CC1(Cl)Cl (stereo not drawn) | i | i | i | i | i | . | . | . | . | . | .
C/C(=N\Nc1nc2ccccc2[nH]1)c1ccc2c(c1)OCO2 | i | -10* | i | i | -8* | . | . | . | . | 58%* | i | TRPC4 spec 2=40%*;TRPC4 spec=-20%*;HEK293 MPD ctr 2-1=38%*;HEK293 MPD ctr-1=-346%*
O=C(NC1CCN(Cc2ccccc2)CC1)c1cn(-c2ccccc2)nc1-c1cccnc1 | i | -5.6* | i | i | i | 91%* | i | i | 52%* | 41%* | i
Cc1cccc(-c2n[nH]c(=S)n2Cc2ccccc2)c1 | i | i | i | i | i | . | . | . | . | . | .
COc1ccc(C2C(C#N)=C(N)N(c3sc4c(c3C#N)CCCC4)C3=C2C(=O)CC(C)(C)C3)cc1OC (stereo not drawn) | i | i | i | i | i | . | . | . | . | . | .
Nc1nc(NCCCN2CCOCC2)nc(Nc2cccc(Cl)c2)c1[N+](=O)[O-] | i | -5.6* | i | i | i | i | i | -18%* | 86%* | 52%* | i
CCC(=O)N(Cc1ccc(S(N)(=O)=O)cc1)C1CC(=O)N(c2ccccc2)C1=O (stereo not drawn) | i | i | i | i | i | . | . | . | . | . | .
CCCCCOC(=O)c1ccc(NC(=O)c2cccc(NC(=O)c3ccccc3C(=O)O)c2)cc1 | i | i | 14* | i | i | i | i | 15%* | i | . | 200%*
